The source made the active and inactive calls. The rule behind the calls is not given here.
Experiments:
[1] = Binding affinity to aggregated amyloid beta (1 to 40) by fluorescence titration analysis
Mus musculus [2] = species: Mus musculus; experiment: Binding affinity to beta-amyloid plaque in APP/PS1 transgenic mouse brain assessed as signal-to-noise ratio after 30 mins by DAPI staining; type: tissue-based
Summary of the method: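 Eleven-month-old APP/PS1 mice (Tg2576 × PS1 M146L 6.1) perfusion-fixed with 4% paraformaldehyde; cryosections 10 μm, three per concentration. Stained 30 min with 50 μM compound in 9:1 PBS/EtOH, then washed in 75% EtOH, 95% EtOH and xylene. Imaged through a DAPI filter; S/N taken from five plaque versus five background regions across three plaques per section.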

Mus musculus [3] = experiment: In vivo binding affinity to beta-amyloid plaque in PDAPP transgenic mouse hippocampus dentate gyrus region at 50 mg/kg, ip after 48 hrs; type: functional, organism-based; design: dose 50 mg/kg
Summary of the method: (§1)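 Ten-month-old PDAPP mice given a single 50 mg/kg ip dose, vehicle 10% DMSO/PBS, with vehicle-only animals as control. Perfused with 4% PFA at 48 h; brain sections postfixed in 4% PFA for 5 min and mounted. CA1 and dentate gyrus plaques imaged by fluorescence microscopy at 10× and 40×.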

[4] = biological target: Amyloid-beta precursor protein (Homo sapiens) (UniProt P05067); experiment: Binding affinity to beta-amyloid plaque in normal human brain after 30 mins by fluorescence microscopy; type: tissue-based
Summary of the method: (§2)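 Frozen sections (10 μm) of human AD brain and age-matched control brain. Stained 30 min with 50 μM compound in 9:1 PBS/EtOH, washed in 75% EtOH, 95% EtOH and xylene, then fluorescence-imaged through a DAPI filter.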

Mus musculus [5] = experiment: In vivo binding affinity to beta-amyloid plaque in mouse hippocampus dentate gyrus region at 50 mg/kg, ip after 48 hrs; type: functional, organism-based; design: dose 50 mg/kg
[6] = test system: Radical scavenging activity; experiment: Antioxidant activity assessed as DPPH radical scavenging activity by spectrophotometric analysis; type: functional
Summary of the method: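 DPPH (100 μM) in MeOH mixed with test compound from 0 nM to 5 mM; compounds came from ~15 mM DMSO stocks diluted in MeOH. Loss of absorbance at 517 nm read on a plate reader. Each concentration run in triplicate; IC50 taken from a sigmoidal dose-response fit.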

Mus musculus [7] = experiment: In vivo binding affinity to beta-amyloid plaque in PDAPP transgenic mouse hippocampus CA1 region at 50 mg/kg, ip after 48 hrs; type: functional, organism-based; design: dose 50 mg/kg
Summary of the method: as §1

[8] = biological target: Amyloid-beta precursor protein (Homo sapiens) (UniProt P05067); experiment: Binding affinity to beta-amyloid plaque in brain of patient with Alzheimer's disease after 30 mins by fluorescence microscopy; type: tissue-based
Summary of the method: as §2

Amyloid-beta precursor protein (Homo sapiens), sequence (P05067 whole entry): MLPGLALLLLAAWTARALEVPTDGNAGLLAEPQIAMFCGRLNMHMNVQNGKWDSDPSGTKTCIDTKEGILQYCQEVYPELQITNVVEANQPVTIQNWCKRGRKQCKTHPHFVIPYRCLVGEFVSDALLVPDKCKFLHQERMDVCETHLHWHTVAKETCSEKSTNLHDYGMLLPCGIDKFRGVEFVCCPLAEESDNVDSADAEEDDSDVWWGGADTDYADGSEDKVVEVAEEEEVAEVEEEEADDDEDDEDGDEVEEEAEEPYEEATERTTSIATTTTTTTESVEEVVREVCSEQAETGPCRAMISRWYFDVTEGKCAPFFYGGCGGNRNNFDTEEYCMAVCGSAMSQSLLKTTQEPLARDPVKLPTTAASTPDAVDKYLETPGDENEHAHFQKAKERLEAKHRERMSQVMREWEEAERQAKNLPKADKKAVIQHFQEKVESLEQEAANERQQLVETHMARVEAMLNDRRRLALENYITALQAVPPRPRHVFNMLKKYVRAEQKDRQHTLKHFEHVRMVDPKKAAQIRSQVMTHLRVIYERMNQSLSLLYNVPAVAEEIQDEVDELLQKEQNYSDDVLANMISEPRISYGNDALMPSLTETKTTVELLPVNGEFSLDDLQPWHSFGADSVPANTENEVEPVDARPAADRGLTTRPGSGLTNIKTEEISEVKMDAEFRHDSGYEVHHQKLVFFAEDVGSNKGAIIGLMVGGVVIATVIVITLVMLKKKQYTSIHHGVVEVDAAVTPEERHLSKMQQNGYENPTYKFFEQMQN

Compound | Kd [1] [µM] | Ratio (Mus musculus [2]) | Activity [4] | IC50 [6] [µM] | Activity [8] | Activity (Mus musculus [3]) | Activity (Mus musculus [5]) | Activity (Mus musculus [7])
Oc1ccc(C#Cc2ccc(C#Cc3ccc(O)cc3)cc2)cc1 | 0.054 | 5.9 |  | 45 |  |  |  | 
Oc1cc(O)cc(/C=C/c2ccc(/C=C/c3cc(O)cc(O)c3)cc2)c1 | 0.16 | 9.6 | inactive | 5.1 | Active | Active | inactive | Active
Oc1ccc(/C=C/c2cc(O)cc(O)c2)cc1 [RESVERATROL] |  |  |  | 62 |  |  |  | 
Oc1ccccc1/C=C/c1ccc(/C=C/c2ccccc2O)cc1 | 0.8 | 11 |  | 4 |  |  |  | 
O=c1c(O)c(-c2ccc(O)c(O)c2)oc2cc(O)cc(O)c12 [QUERCETIN] |  |  |  | 1.3 |  |  |  | 
Oc1ccc(/C=C/c2ccccc2/C=C/c2ccc(O)cc2)cc1 | 6.3 | 5.1 |  | 4 |  |  |  | 
Oc1ccc(/C=C/c2ccc(O)cc2)cc1 [TRANS-4,4'-DIHYDROXYSTILBENE] | 9.2 | 5.2 |  | 1.8 |  |  |  | 
Oc1ccc(/C=C/c2ccc(/C=C/c3ccc(O)cc3)cc2)cc1 | 0.0095 | 14 | inactive | 3.1 | Active | Active | inactive | Active
Oc1ccc(/C=C/c2ccc(/C=C/c3ccccc3)cc2)cc1 | 0.16 | 8.1 |  | 5.6 |  |  |  | 

Continued, in another order:

Kd [1] [µM] | Ratio (Mus musculus [2]) | Activity [4] | IC50 [6] [µM] | Activity [8] | Compound | Activity (Mus musculus [3]) | Activity (Mus musculus [5]) | Activity (Mus musculus [7])
0.0053 | 9.6 | inactive | > 100 | Active | Oc1cccc(/C=C/c2ccc(/C=C/c3cccc(O)c3)cc2)c1 | Active | inactive | Active
0.19 | 3.8 |  | 4.5 |  | Oc1ccc(/C=C/c2ccc(/C=C/c3cc(O)cc(O)c3)cc2)cc1 |  |  | 
2.5 | 3.1 |  | 3.4 |  | Oc1ccc(/C=C/c2cccc(/C=C/c3ccc(O)cc3)c2)cc1 |  |  | 
3.5 | 9 |  | 3.5 |  | Oc1ccc(/C=C/c2ccc(/C=C/c3cccc(O)c3)cc2)cc1 |  |  | 
0.2 | 5.6 |  | 9.1 |  | Oc1cccc(/C=C/c2ccc(/C=C/c3ccc(O)c(O)c3)cc2)c1 |  |  | 
0.26 | 9.1 |  | > 100 |  | Oc1ccc(/C=C/c2ccc(/C=C/c3ccc(O)c(O)c3)cc2)cc1 |  |  | 

From ChEMBL document CHEMBL1269010, “Phenolic bis-styrylbenzenes as β-amyloid binding ligands and free radical scavengers” (J Med Chem, 2010)
